The test system of one experiment is Trypanosoma cruzi. Nature of the experiment: Antitrypanosomal activity against Trypanosoma cruzi Tulahuen CL2 by microdilution method. The format is functional, organism-based. The method in brief: (§1)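 In vitro test run by the WHO procedure, using serial microdilution in a 96-well microtiter integrated system.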
Another experiment deals with Trypanosoma brucei. Nature of the experiment: Antitrypanosomal activity against Trypanosoma brucei S427 by microdilution method. The format is functional, organism-based. The gist of the method:
as §1
A general note: In broth dilution the organism is exposed to a series of concentrations in liquid medium.

As usually defined, the IC50 is the concentration that inhibits the measured activity by half. The low end stands for greater potency in that assay, the high end for weaker potency in that assay.

Consider `C[C@H]1CC[C@]2(C(=O)O)CC[C@]3(C)C(=CC[C@@H]4[C@@]5(C)CC[C@H](O[C@@H]6OC[C@H](O)[C@H](O)[C@H]6O)[C@](C)(CO)[C@@H]5CC[C@]43C)[C@@H]2[C@]1(C)O` [BREVICUSPISAPONIN 1], for which the IC50 in the experiment on Trypanosoma cruzi and in the experiment on Trypanosoma brucei was over 32 µM each time.

With `C[C@H]1[C@H](C)CC[C@]2(CO)CC[C@]3(C)C(=CC[C@@H]4[C@@]5(C)CC[C@H](O)C(C)(C)[C@@H]5CC[C@]43C)[C@H]12` [UVAOL], the IC50 in the experiment with Trypanosoma cruzi and with Trypanosoma brucei was over 32 µM each time.

On to `CC(=O)OC[C@H]1O[C@@H](OC(=O)[C@]23CC[C@@H](C)[C@@](C)(OC(C)=O)[C@H]2C2=CC[C@@H]4[C@@]5(C)CC[C@H](O[C@@H]6OC[C@H](OC(C)=O)[C@H](O[C@@H]7O[C@H](COC(C)=O)[C@@H](OC(C)=O)[C@H](OC(C)=O)[C@H]7OC(C)=O)[C@H]6OC(C)=O)C(C)(C)[C@@H]5CC[C@@]4(C)[C@]2(C)CC3)[C@H](OC(C)=O)[C@@H](OC(C)=O)[C@@H]1OC(C)=O` [PERACETYL ILEXOSIDE II], for which the IC50 in the experiment with Trypanosoma cruzi and in the experiment with Trypanosoma brucei was over 32 µM in each case.

In the case of `C[C@H]1[C@H](C)CC[C@]2(C(=O)O)CC[C@]3(C)C(=CC[C@@H]4[C@@]5(C)CC[C@H](O)C(C)(C)[C@@H]5CC[C@]43C)[C@H]12` [URSOLIC ACID], the 50% inhibitory concentration (IC50) in the experiment with Trypanosoma cruzi and in the experiment with Trypanosoma brucei was 4 µM each time.

Turning to `C[C@H]1CC[C@]2(C(=O)O)CC[C@]3(C)C(=CC[C@@H]4[C@@]5(C)CC[C@H](O[C@@H]6OC[C@H](O)[C@H](O)[C@H]6O)C(CO)(CO)[C@@H]5CC[C@]43C)[C@@H]2[C@]1(C)O` [BREVICUSPISAPONIN 2], the values for the IC50 in the experiment on Trypanosoma cruzi and with Trypanosoma brucei were over 32 µM and 16 µM, respectively.

For `C[C@@H]1CC[C@]2(C(=O)O[C@@H]3O[C@H](CO)[C@@H](O)[C@H](O)[C@H]3O)CC[C@]3(C)C(=CC[C@@H]4[C@@]5(C)CC[C@H](O[C@@H]6OC[C@H](O)[C@H](O[C@@H]7O[C@H](CO)[C@@H](O)[C@H](O)[C@H]7O)[C@H]6O)C(C)(C)[C@@H]5CC[C@]43C)[C@@H]2[C@]1(C)O` [ILEKUDINOSIDE E], the IC50 in the experiment on Trypanosoma cruzi and in the experiment on Trypanosoma brucei was over 32 µM throughout.

As to `C[C@H]1[C@H](C)CC[C@]2(C(=O)O[C@@H]3O[C@H](CO[C@@H]4O[C@H](CO)[C@@H](O)[C@H](O)[C@H]4O)[C@@H](O)[C@H](O)[C@H]3O)CC[C@]3(C)C(=CC[C@@H]4[C@@]5(C)CC[C@H](O[C@@H]6OC[C@H](O)[C@H](O[C@@H]7O[C@H](CO)[C@@H](O)[C@H](O)[C@H]7O)[C@H]6O)C(C)(C)[C@@H]5CC[C@]43C)[C@H]12` [MATESAPONIN 3], the IC50 in the experiment with Trypanosoma cruzi and in the experiment with Trypanosoma brucei was over 32 µM throughout.

Turning to `CC1(C)CC[C@]2(C(=O)O)CC[C@]3(C)C(=CC[C@@H]4[C@@]5(C)CC[C@H](O[C@@H]6O[C@H](CO)[C@H](O)[C@H](O)[C@H]6O[C@@H]6O[C@H](CO)[C@@H](O)[C@H](O)[C@H]6O)C(C)(C)[C@@H]5CC[C@]43C)[C@@H]2C1`, the concentration for half-maximal inhibition (IC50) in the experiment on Trypanosoma cruzi was 10 µM; in the experiment with Trypanosoma brucei, 4 µM.

In the case of `C[C@@H]1CC[C@]2(C(=O)O[C@@H]3O[C@H](CO)[C@@H](O)[C@H](O)[C@H]3O)CC[C@]3(C)C(=CC[C@@H]4[C@@]5(C)CC[C@H](O)[C@@](C)(CO)[C@@H]5CC[C@]43C)[C@@H]2[C@]1(C)O` [PEDUNCULOSIDE], the concentration for half-maximal inhibition (IC50) in the experiment on Trypanosoma cruzi and in the experiment on Trypanosoma brucei was over 32 µM in each case.

As for `CC1(C)CC[C@]2(C(=O)O[C@@H]3O[C@H](CO)[C@@H](O)[C@H](O)[C@H]3O)CC[C@]3(C)C(=CC[C@@H]4[C@@]5(C)CC[C@H](O[C@@H]6O[C@H](CO)[C@H](O)[C@H](O)[C@H]6O[C@@H]6O[C@H](CO)[C@@H](O)[C@H](O)[C@H]6O)C(C)(C)[C@@H]5CC[C@]43C)[C@@H]2C1`, the IC50 in the experiment with Trypanosoma cruzi and in the experiment on Trypanosoma brucei was over 32 µM throughout.

In the case of `C[C@H]1[C@H](C)CC[C@]2(C(=O)O[C@@H]3O[C@H](CO)[C@@H](O)[C@H](O)[C@H]3O)CC[C@]3(C)C(=CC[C@@H]4[C@@]5(C)CC[C@H](O[C@@H]6OC[C@H](O)[C@H](O[C@@H]7O[C@H](CO)[C@@H](O)[C@H](O)[C@H]7O)[C@H]6O)C(C)(C)[C@@H]5CC[C@]43C)[C@H]12` [MATESAPONIN 1], the IC50 in the experiment with Trypanosoma cruzi and with Trypanosoma brucei was over 32 µM throughout.

In the case of `C[C@H]1[C@H](C)CC[C@]2(C(=O)O[C@@H]3O[C@H](CO[C@@H]4O[C@H](CO)[C@@H](O)[C@H](O)[C@H]4O)[C@@H](O)[C@H](O)[C@H]3O)CC[C@]3(C)C(=CC[C@@H]4[C@@]5(C)CC[C@H](O[C@@H]6OC[C@H](O)[C@H](O[C@@H]7O[C@H](CO)[C@@H](O)[C@H](O)[C@H]7O)[C@H]6O[C@@H]6O[C@@H](C)[C@H](O)[C@@H](O)[C@H]6O)C(C)(C)[C@@H]5CC[C@]43C)[C@H]12` [MATESAPONIN 4], the IC50 in the experiment with Trypanosoma cruzi and with Trypanosoma brucei was over 32 µM in each case.

As to `CC(=O)O[C@H]1CC[C@]2(C)[C@H]3CC=C4[C@@H]5[C@@H](C)[C@H](C)CC[C@]5(C(=O)O)CC[C@@]4(C)[C@]3(C)CC[C@H]2C1(C)C` [O-ACETYLURSOLIC ACID], the IC50 is over 32 µM in the experiment with Trypanosoma cruzi and 17 µM with Trypanosoma brucei.

`CC1CS(=O)(=O)CCN1/N=C/c1ccc([N+](=O)[O-])o1` (configuration not stated) [NIFURTIMOX]: the IC50 in the experiment with Trypanosoma cruzi came to 0.39 µM.

Values taken from ChEMBL document CHEMBL1148922, “Triterpenoids from Brazilian Ilex species and their in vitro antitrypanosomal activity” (J Nat Prod, 2004).
